{"source": "paper PMC2806602", "about": "(The Journal of neuroscience : the official journal of the …, 2009)", "key": {"[1]": {"target": "T1, GluRδ2^Wt (Rattus norvegicus, UniProt Q63226)", "T1 sequence (Q63226 24-1007)": "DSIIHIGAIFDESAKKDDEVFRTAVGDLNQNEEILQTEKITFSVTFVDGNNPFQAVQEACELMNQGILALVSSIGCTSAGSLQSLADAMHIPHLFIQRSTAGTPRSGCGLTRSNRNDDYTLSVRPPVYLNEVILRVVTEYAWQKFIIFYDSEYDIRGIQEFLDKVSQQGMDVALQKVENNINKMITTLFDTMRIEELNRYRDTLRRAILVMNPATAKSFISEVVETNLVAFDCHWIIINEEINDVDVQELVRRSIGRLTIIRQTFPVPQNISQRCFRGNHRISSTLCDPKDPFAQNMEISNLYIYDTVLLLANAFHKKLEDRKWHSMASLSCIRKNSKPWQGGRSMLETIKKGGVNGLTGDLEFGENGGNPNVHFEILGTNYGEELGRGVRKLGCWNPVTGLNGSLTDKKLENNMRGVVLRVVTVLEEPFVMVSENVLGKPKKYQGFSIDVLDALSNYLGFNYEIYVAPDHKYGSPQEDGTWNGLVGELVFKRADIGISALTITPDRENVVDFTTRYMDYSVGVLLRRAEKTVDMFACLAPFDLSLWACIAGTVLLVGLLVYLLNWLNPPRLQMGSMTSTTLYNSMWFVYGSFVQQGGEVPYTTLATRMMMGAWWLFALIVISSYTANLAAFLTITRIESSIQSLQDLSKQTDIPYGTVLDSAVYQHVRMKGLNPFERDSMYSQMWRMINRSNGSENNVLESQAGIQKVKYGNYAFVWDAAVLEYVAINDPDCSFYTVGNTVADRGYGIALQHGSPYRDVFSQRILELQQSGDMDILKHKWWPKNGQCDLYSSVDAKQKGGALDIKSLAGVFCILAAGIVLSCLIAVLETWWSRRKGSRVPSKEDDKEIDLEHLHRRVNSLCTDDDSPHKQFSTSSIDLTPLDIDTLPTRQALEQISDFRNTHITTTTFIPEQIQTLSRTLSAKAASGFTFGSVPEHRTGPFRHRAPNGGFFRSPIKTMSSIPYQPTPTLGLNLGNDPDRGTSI", "test": "Two-electrode voltage-clamp recordings in Xenopus oocytes expressing GluRδ2^Wt", "assay_type": "cell-based", "method_in_brief": "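Oocytes injected with wild-type receptor cRNA the day after excision and collagenase treatment. Two-electrode voltage clamp at −40 mV and 23°C, 24–72 h post-injection. Bath: 90 mM NaCl, 3 mM KCl, 0.5 mM BaCl2, 10 mM HEPES, pH 7.6. Ba2+ was replaced by 0.5 mM Mg2+, Zn2+, Mn2+, Sr2+ or Ca2+, or Ca2+ was raised stepwise. Choline or NMDG chloride kept osmolarity and Cl− constant. Baseline was current without Ca2+.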"}, "[2]": {"target": "T2, GluRδ2^Lc R530K (Rattus norvegicus, UniProt Q63226, A654T/R530K)", "T2 sequence (Q63226 24-1007 R530K/A654T)": "T1 sequence (Q63226 24-1007) with R507K, A631T", "test": "Two-electrode voltage-clamp recordings in Xenopus oocytes, GluRδ2^Lc R530K", "assay_type": "cell-based", "conditions": "3 mM Ca^2+; baseline spontaneously active current; ± SEM", "method_in_brief": "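Oocytes expressing the Lc mutant were kept in 25 μM NASP to prevent cytotoxicity. Two-electrode voltage clamp at −40 mV and 23°C, 24–72 h after cRNA injection. Bath: 90 mM NaCl, 3 mM KCl, 0.5 mM BaCl2, 10 mM HEPES, pH 7.6. Choline or NMDG chloride balanced Cl− and osmolarity. Values are fold increase over the Ca2+-free spontaneously active baseline on applying 3 mM Ca2+, given as mean ± SEM over oocytes.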"}}, "note": "Residue numbers refer to the chain shown, from its start. “Also recorded” adds a separate entry of the source."}
{"smiles": "[Ca+2]", "note": "[Ca^2+, calcium]", "values": [{"measurement": "effect of divalent cation on currents at GluRδ2^Wt", "setting": "[1]; 0.5 mM Ba^2+ exchanged with 0.5 mM of the divalent cation", "result": "no changes were observed"}, {"measurement": "effect of extracellular Ca^2+ on baseline currents at GluRδ2^Wt", "setting": "[1]; increasing concentrations of Ca^2+", "result": "insensitive; also recorded: did not induce current"}, {"measurement": "Ca^2+ potentiation (relative to baseline)", "setting": "[2]", "result": "3.3 ± 0.20", "unit": "fold"}]}
